# What was measured:
# [1] = Binding affinity to Escherichia coli N-terminal 6 his tagged BamA barrel domain (421 to 810 residues) assessed as dissociation constant measured after 15 mins by microscale thermophoresis analysis
# In short: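 Microscale thermophoresis with E. coli BamA at 50 nM in 50 mM HEPES pH 7.6, 5 mM MgCl2, 0.05% Tween. Ligand stock was in water and diluted in HEPES buffer. It was tested from the highest soluble concentration, mostly 2 mM, in 1:1 serial dilution over 16 samples. A labeling/fluorescence pretest was run for each sample.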
# Pseudomonas aeruginosa [2] = assay: Antibacterial activity against multidrug resistant Pseudomonas aeruginosa 83979 clinical isolate assessed as reduction in bacterial growth measured after 24 hrs; type: functional
# Acinetobacter baumannii [3] = assay: Antibacterial activity against Acinetobacter baumannii NCTC 13301 assessed as reduction in bacterial growth measured after 24 hrs; type: functional
# Acinetobacter baumannii [4] = assay: Antibacterial activity against Acinetobacter baumannii DSM-30007 assessed as reduction in bacterial growth measured after 24 hrs; type: functional
# Pseudomonas aeruginosa [5] = assay: Antibacterial activity against Pseudomonas aeruginosa PA14 DSM 19882 assessed as reduction in bacterial growth measured after 24 hrs; settings: PA14 DSM 19882, 24 h
# Acinetobacter baumannii [6] = assay: Antibacterial activity against Acinetobacter baumannii ATCC 17978 assessed as reduction in bacterial growth measured after 24 hrs; type: functional
# Pseudomonas aeruginosa [7] = assay: Antibacterial activity against multidrug resistant Pseudomonas aeruginosa 84389 clinical isolate assessed as reduction in bacterial growth measured after 24 hrs; type: functional
Structure (SMILES),Kd [1],MIC (Pseudomonas aeruginosa [2]),MIC (Acinetobacter baumannii [3]),MIC (Acinetobacter baumannii [4]),MIC (Pseudomonas aeruginosa [5]),MIC (Acinetobacter baumannii [6]),MIC (Pseudomonas aeruginosa [7])
C[C@@H](O)[C@@H]1NC(=O)[C@H]2NC(=O)[C@H](CC(N)=O)NC(=O)[C@@H](N)Cc3c[nH]c4c(cccc34)O[C@@H]2c2c[nH]c3cc(ccc23)[C@H](CCCN)[C@@H](C(=O)N[C@@H](CCC(N)=O)C(=O)N[C@@H](Cc2c[nH]c3ccccc23)C(=O)O)NC1=O,2.2 µM,,,,,,
N=C(N)NCCC[C@H](NC(=O)[C@H]1NC(=O)[C@H](CO)NC(=O)[C@H]2NC(=O)[C@H](CCC(N)=O)NC(=O)[C@@H](N)Cc3c[nH]c4c(cccc34)O[C@@H]2c2c[nH]c3cc(ccc23)[C@@H]1CCCN)C(=O)N[C@@H](Cc1c[nH]c2ccccc12)C(=O)O,,8 µg/mL,8 µg/mL,2 µg/mL,16 µg/mL,16 µg/mL,16 µg/mL
C[C@@H](O)[C@@H]1NC(=O)[C@H]2NC(=O)[C@H](CC(=O)O)NC(=O)[C@@H](N)Cc3c[nH]c4c(cccc34)O[C@@H]2c2c[nH]c3cc(ccc23)[C@H](CCCN)[C@@H](C(=O)N[C@@H](CCCNC(=N)N)C(=O)N[C@@H](Cc2c[nH]c3ccccc23)C(=O)O)NC1=O,22.6 µM,,,,,,

# From ChEMBL document CHEMBL5375998, “New Genetically Engineered Derivatives of Antibacterial Darobactins Underpin Their Potential for Antibiotic Development” (J Med Chem, 2023)
